Assay results as given in ChEMBL document CHEMBL3797175, “Discovery of 6-(difluoro(6-(4-fluorophenyl)-[1,2,4]triazolo[4,3-b][1,2,4]triazin-3-yl)methyl)quinoline as a highly potent and selective c-Met inhibitor” (Eur J Med Chem, 2016).
The source made the active and inactive calls. The rule behind the calls is not given here.

How the values were obtained:
[1] = biological target: T1, TPR/MET fusion protein (Mus musculus) (UniProt P16056+F6ZDS4); experiment: Inhibition of TPR-MET phosphorylation in mouse BAF3 cells at 10 nM after 1 hr by Western blot analysis; assay type: cell-based
Method in brief: (§1)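 BaF3 stably expressing TPR-MET (puromycin-selected), grown with IL-3-conditioned medium. Treated 1 h at 37 °C, lysed in SDS sample buffer. 10% SDS-PAGE and immunoblot for phospho-c-Met, phospho-ERK1/2, phospho-AKT and totals; ECL detection.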

MKN-45 = experiment: Antitumor activity against human MKN45 cells xenografted in po dosed athymic nude mouse assessed as tumor growth inhibition administered bid for 21 days measured twice a week during compound dosing; assay type: functional, organism-based
Method in brief: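 Nude mice bearing s.c. tumours. Cells were first grown s.c. to 700–800 mm³, then 1.5 mm³ fragments were transplanted s.c. into the right flank. Mice were randomised at 100–200 mm³ (n=6 treated, n=12 vehicle) and dosed orally twice daily for 21 days. Caliper measurement twice weekly; TV = length×width²/2. TGI taken on the final day versus vehicle; Student's t test.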

[2] = Antiproliferative activity against human SMMC7721 cells after 72 hrs by SRB or MTT assay; assay type: functional, cell-based; conditions: SMMC-7721, 72 h
Method in brief: (§2)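 Cells seeded, exposed next day to a range of concentrations for 72 h. Growth read by sulforhodamine B or MTT. IC50 from four-parameter concentration-response fit. Each concentration tested at least in triplicate, with at least 2 experiments.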

NCI-H226 = experiment: Antiproliferative activity against human NCI-H226 cells after 72 hrs by SRB or MTT assay; assay type: functional, cell-based; conditions: NCI-H226, 72 h; method in brief: as §2
[3] = Selectivity ratio of IC50 for human NCI-H292 cells to IC50 for mouse BAF3 cells expressing TPR-MET; assay type: ADME, cell-based
Method in brief: (§3)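 Both IC50s in each ratio come from one proliferation assay. Cells were seeded and exposed the next day to a range of concentrations for 72 h, then read by SRB or MTT. IC50s were fitted by four-parameter concentration–response, with each concentration at least in triplicate and at least 2 experiments. BaF3/TPR-Met is murine pre-B BaF3 transfected with TPR-MET and puromycin-selected.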

[4] = Selectivity ratio of IC50 for human SPCA4 cells to IC50 for human EBC1 cells; assay type: ADME, cell-based; conditions: spc-a4
[5] = Selectivity ratio of IC50 for human NCI-H292 cells to IC50 for human MKN45 cells; assay type: ADME, cell-based; method in brief: as §3
[6] = biological target: Tyrosine-protein kinase receptor TYRO3 (Homo sapiens) (UniProt Q06418); experiment: Inhibition of recombinant TYRO3 (unknown origin) using poly (Glu, Tyr) 4:1 as substrate at 1000 nM incubated for 60 mins by ELISA relative to control
Method in brief: (§4)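 Recombinant tyrosine kinases assayed on wells precoated with poly(Glu,Tyr)4:1 (20 µg/mL). ATP 10 µmol/L in HEPES pH 7.4 buffer with MgCl2, MnCl2, Na3VO4 and DTT; compound in 1% DMSO, 1% DMSO as control. Reaction 60 min at 37 °C. Phosphotyrosine detected with PY99 and HRP anti-mouse, o-phenylenediamine, A490. Inhibition % relative to control; two experiments.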

[7] = biological target: T2, Hepatocyte growth factor receptor (Homo sapiens, UniProt P08581); experiment: Inhibition of c-Met in human MKN45 cells assessed as reduction in ERK phosphorylation at Tyrosine 204 at 10 nM after 1 hr by Western blot analysis; assay type: cell-based; conditions: MKN-45
Method in brief: (§5)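 EBC-1 or MKN45 cells treated with compound 1 h at 37 °C without HGF, then lysed in 1× SDS sample buffer. Lysates run on 10% SDS-PAGE and transferred to nitrocellulose. Probed with antibodies to c-Met, phospho-c-Met, phospho-ERK1/2, phospho-AKT, AKT and GAPDH, then HRP secondary. ECL detection.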

[8] = Selectivity ratio of IC50 for human NCI-H226 cells to IC50 for human MKN45 cells; assay type: ADME, cell-based; method in brief: as §3
NCI-H460 = experiment: Antiproliferative activity against human NCI-H460 cells after 72 hrs by SRB or MTT assay; assay type: functional, cell-based; conditions: NCI-H460, 72 h; method in brief: as §2
[9] = Selectivity ratio of IC50 for human SPCA4 cells to IC50 for mouse BAF3 cells expressing TPR-MET; assay type: ADME, cell-based; conditions: SPCA4 cells versus BAF3 cells expressing TPR-MET
[10] = Selectivity ratio of IC50 for human NCI-HCC827 cells to IC50 for human MKN45 cells; assay type: ADME, cell-based; conditions: mkn-45; method in brief: as §3
[11] = Selectivity ratio of IC50 for human NCI-HCC827 cells to IC50 for mouse BAF3 cells expressing TPR-MET; assay type: ADME, cell-based
Method in brief: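 Each cell line was seeded in 96-well plates, then exposed the next day to a range of compound concentrations for 72 h. Growth was read by SRB or MTT assay, and IC50 was fitted by a four-parameter concentration-response curve. Each concentration was run at least in triplicate, in at least 2 experiments. BaF3/TPR-Met are murine pre-B BaF3 cells transfected with TPR-MET cDNA and selected in puromycin.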

[12] = biological target: Macrophage-stimulating protein receptor (Homo sapiens) (UniProt Q04912); experiment: Inhibition of recombinant RON (unknown origin) using poly (Glu, Tyr) 4:1 as substrate at 1000 nM incubated for 60 mins by ELISA relative to control; method in brief: as §4
[13] = Antiproliferative activity against human HCT116 cells after 72 hrs by SRB or MTT assay; assay type: functional, cell-based; conditions: HCT-116, 72 h; method in brief: as §2
[14] = Antiproliferative activity against human SPCA4 cells after 72 hrs by SRB or MTT assay; assay type: functional, cell-based; conditions: SPC-A4, 72 h; method in brief: as §2
[15] = Selectivity ratio of IC50 for human SPCA1 cells to IC50 for mouse BAF3 cells expressing TPR-MET; assay type: ADME, cell-based; conditions: SPCA1 cells versus BAF3 cells expressing TPR-MET
NCI-H358 = experiment: Antiproliferative activity against human NCI-H358 cells after 72 hrs by SRB or MTT assay; assay type: functional, cell-based; conditions: NCI-H358, 72 h; method in brief: as §2
[16] = Selectivity ratio of IC50 for human SMMC7721 cells to IC50 for mouse BAF3 cells expressing TPR-MET; assay type: ADME, cell-based
[17] = Selectivity ratio of IC50 for human SNU16 cells to IC50 for mouse BAF3 cells expressing TPR-MET; assay type: ADME, cell-based
[18] = Selectivity ratio of IC50 for human SPCA1 cells to IC50 for human EBC1 cells; assay type: ADME, cell-based; conditions: SPCA1 cells versus EBC1 cells
[19] = Selectivity ratio of IC50 for human HCT116 cells to IC50 for mouse BAF3 cells expressing TPR-MET; assay type: ADME, cell-based; method in brief: as §3
[20] = Selectivity ratio of IC50 for human NCI-H3122 cells to IC50 for mouse BAF3 cells expressing TPR-MET; assay type: ADME, cell-based; method in brief: as §3
[21] = biological target: T2, Hepatocyte growth factor receptor; experiment: Inhibition of c-Met phosphorylation at Tyrosine 1234 in human MKN45 cells at 10 nM after 1 hr by Western blot analysis; assay type: cell-based; conditions: MKN-45; method in brief: as §5
[22] = biological target: T1, TPR/MET fusion protein (Mus musculus); experiment: Inhibition of TPR-MET in mouse BAF3 cells assessed as reduction in AKT phosphorylation at Serine 473 at 10 nM after 1 hr by Western blot analysis; assay type: cell-based; method in brief: as §1
[23] = biological target: T1, TPR/MET fusion protein (Mus musculus); experiment: Inhibition of TPR-MET in mouse BAF3 cells assessed as reduction in ERK phosphorylation at Threonine 202 at 10 nM after 1 hr by Western blot analysis; assay type: cell-based; method in brief: as §1

T1 sequence (F6ZDS4 whole entry partner, the tested form may be a part): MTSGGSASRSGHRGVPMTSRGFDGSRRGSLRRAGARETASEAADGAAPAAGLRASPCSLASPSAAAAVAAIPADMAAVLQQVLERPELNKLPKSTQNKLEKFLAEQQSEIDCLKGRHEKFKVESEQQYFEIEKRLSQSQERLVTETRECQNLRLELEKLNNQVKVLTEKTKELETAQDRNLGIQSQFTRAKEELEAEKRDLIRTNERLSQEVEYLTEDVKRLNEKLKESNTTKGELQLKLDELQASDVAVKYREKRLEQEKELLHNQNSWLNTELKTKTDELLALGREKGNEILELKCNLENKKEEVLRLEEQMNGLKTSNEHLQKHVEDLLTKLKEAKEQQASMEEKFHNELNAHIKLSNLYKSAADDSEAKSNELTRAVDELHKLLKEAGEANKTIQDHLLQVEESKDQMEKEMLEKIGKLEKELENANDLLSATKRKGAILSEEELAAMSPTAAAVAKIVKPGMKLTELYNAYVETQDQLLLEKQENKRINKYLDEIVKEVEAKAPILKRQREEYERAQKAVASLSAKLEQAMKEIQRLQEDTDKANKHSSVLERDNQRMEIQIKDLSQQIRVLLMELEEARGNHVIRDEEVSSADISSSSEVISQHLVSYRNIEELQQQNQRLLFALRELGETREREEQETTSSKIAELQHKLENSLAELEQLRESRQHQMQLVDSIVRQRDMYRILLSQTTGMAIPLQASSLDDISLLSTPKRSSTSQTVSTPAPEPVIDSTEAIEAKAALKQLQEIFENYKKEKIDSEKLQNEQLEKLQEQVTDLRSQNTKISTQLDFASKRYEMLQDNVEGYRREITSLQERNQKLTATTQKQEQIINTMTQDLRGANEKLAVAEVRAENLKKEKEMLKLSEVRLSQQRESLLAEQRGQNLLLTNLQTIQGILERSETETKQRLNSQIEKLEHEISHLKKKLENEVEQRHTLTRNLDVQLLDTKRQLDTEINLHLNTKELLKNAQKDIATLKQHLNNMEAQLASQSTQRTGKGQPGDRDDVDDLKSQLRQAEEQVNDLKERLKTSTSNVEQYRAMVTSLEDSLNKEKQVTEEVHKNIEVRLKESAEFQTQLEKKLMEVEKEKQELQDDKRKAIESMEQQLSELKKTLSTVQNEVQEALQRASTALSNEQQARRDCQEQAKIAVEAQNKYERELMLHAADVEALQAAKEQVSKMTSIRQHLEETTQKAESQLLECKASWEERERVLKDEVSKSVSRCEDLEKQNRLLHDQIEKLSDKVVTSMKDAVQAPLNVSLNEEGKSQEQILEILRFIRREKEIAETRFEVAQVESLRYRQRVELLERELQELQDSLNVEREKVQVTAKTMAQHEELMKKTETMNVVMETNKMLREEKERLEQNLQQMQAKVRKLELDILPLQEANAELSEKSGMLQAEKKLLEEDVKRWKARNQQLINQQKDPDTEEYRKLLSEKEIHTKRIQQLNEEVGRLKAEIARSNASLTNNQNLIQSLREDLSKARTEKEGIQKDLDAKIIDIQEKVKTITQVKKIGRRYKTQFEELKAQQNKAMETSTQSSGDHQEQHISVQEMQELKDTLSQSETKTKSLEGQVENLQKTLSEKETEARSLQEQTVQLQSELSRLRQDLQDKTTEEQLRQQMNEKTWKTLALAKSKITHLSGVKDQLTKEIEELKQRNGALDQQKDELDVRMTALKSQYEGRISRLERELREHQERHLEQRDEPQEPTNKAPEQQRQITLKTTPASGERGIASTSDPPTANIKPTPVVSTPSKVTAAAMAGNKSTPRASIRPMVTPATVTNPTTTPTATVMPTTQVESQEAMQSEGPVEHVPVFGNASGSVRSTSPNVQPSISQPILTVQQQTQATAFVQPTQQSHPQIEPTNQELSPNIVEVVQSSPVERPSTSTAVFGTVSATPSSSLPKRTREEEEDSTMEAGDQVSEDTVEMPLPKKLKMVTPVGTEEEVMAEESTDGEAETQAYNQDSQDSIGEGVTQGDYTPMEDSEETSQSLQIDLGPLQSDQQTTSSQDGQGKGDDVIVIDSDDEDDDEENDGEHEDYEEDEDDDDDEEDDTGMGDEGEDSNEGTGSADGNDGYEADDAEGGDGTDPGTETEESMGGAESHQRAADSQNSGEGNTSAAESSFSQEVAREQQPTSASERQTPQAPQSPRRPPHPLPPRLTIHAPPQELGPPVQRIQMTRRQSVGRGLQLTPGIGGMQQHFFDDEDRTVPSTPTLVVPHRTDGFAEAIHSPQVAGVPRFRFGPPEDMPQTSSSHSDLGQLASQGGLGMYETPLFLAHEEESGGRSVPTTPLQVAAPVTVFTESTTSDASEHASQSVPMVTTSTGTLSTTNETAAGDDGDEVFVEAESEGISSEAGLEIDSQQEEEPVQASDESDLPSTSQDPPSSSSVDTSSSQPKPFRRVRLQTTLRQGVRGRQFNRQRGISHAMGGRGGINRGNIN
T1 sequence (P16056 25-1379 limits assumed): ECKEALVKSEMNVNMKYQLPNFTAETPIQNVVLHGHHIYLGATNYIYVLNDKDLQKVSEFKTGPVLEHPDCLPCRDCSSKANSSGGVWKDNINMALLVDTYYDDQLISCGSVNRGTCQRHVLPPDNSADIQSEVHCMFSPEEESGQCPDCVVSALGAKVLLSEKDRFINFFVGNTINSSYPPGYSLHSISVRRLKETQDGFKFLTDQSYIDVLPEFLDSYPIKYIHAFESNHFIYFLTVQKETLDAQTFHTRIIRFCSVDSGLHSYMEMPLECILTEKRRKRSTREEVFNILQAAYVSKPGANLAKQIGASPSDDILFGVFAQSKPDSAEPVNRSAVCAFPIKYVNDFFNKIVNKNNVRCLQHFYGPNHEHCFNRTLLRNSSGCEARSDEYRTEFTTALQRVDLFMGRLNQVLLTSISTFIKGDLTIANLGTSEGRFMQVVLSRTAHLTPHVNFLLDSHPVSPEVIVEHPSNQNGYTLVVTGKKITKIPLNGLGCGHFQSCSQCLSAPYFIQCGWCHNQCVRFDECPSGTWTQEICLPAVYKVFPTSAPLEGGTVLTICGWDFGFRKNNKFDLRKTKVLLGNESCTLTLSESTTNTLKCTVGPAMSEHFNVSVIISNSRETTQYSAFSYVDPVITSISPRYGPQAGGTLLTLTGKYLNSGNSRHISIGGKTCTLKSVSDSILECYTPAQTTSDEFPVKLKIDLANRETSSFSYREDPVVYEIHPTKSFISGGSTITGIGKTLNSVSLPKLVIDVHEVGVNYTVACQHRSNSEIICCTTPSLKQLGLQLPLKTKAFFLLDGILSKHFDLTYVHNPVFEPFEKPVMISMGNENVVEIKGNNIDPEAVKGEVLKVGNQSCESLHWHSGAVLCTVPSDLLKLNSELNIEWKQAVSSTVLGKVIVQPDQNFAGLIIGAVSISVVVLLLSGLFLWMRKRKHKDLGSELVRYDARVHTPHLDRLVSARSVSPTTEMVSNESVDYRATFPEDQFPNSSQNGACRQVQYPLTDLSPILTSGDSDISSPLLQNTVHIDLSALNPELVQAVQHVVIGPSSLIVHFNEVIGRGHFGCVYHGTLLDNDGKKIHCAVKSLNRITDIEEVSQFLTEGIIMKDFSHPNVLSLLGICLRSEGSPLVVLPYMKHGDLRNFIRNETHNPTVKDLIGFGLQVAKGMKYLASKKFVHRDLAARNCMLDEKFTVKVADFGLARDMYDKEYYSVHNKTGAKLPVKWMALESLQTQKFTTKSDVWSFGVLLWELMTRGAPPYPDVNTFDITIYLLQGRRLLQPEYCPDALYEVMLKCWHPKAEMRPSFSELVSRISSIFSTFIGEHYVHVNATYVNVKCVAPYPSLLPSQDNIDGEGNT
T2 sequence (P08581 whole entry): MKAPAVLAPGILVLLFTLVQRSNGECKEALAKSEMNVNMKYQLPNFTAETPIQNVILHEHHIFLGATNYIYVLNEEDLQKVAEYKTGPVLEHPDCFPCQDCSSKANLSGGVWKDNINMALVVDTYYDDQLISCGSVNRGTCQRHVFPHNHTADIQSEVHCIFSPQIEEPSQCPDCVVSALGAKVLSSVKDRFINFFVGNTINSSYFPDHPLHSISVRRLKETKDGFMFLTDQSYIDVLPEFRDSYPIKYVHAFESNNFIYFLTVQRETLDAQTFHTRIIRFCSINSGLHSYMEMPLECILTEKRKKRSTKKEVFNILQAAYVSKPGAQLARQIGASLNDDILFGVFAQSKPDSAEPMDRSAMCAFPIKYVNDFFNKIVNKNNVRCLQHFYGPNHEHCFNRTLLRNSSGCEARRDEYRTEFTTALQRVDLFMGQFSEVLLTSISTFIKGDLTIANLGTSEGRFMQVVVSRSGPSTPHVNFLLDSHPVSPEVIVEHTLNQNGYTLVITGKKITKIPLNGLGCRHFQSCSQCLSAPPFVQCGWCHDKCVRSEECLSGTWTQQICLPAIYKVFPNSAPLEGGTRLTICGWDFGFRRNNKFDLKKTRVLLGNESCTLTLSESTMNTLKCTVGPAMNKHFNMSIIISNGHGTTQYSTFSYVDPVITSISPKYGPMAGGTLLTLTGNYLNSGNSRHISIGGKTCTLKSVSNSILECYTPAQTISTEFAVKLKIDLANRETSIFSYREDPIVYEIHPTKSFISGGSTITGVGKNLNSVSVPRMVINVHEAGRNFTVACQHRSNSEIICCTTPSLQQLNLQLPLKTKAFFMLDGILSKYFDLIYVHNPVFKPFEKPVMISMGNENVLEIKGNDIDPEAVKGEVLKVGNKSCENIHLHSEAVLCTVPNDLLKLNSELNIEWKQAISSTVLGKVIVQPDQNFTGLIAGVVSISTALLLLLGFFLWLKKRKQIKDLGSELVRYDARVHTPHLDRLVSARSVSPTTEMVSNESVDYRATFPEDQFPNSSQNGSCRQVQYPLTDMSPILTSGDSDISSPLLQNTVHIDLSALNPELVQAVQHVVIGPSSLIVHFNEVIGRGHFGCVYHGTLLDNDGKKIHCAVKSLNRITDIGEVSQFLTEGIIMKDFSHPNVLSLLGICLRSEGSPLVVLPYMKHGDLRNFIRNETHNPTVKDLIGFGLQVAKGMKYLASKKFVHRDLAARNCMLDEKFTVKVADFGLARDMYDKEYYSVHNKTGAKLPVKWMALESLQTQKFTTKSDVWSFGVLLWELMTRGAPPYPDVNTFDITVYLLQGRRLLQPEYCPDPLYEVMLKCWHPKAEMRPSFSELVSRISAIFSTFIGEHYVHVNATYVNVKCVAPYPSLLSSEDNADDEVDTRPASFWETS

inhibition [1]: Active | IC50 (NCI-H226): > 10 µM | inhibition [6]: 10.1% | inhibition [7]: Active | IC50 (NCI-H460): > 10 µM | inhibition [12]: 33.9% | IC50 (NCI-H358): > 10 µM | inhibition [21]: Active | inhibition [22]: Active | inhibition [23]: Active
Structure (SMILES): Fc1ccc(-c2cnc3nnc(C(F)(F)c4ccc5ncccc5c4)n3n2)cc1
TGI (MKN-45): Dose-dependent effect | IC50 [2]: > 10 µM | Ratio IC50 [3]: 10000 | Ratio IC50 [4]: > 10000 | Ratio IC50 [5]: 10000 | Ratio IC50 [8]: > 10000 | selectivity ratio [9]: > 10000 | Ratio IC50 [10]: 10000 | Ratio IC50 [11]: 10000 | IC50 [13]: > 10 µM | IC50 [14]: > 10 µM | selectivity ratio [15]: > 10000 | Ratio IC50 [16]: 10000 | Ratio IC50 [17]: 10000 | selectivity ratio [18]: > 10000 | Ratio IC50 [19]: 10000 | Ratio IC50 [20]: 10000
